Experimental data taken from PMC8682075 (Biochimie, 2020).
Entries after “also recorded” stand apart in the source; their conditions may differ.

Columns and labels:
[1] = biological target: T1, MMUT WT (Homo sapiens, UniProt P22033); assay: Activity screen; type: biochemical; details: cobamide 1 μM, MMUT WT 0.01 μM, 30 minutes
T1 sequence (P22033 33-750): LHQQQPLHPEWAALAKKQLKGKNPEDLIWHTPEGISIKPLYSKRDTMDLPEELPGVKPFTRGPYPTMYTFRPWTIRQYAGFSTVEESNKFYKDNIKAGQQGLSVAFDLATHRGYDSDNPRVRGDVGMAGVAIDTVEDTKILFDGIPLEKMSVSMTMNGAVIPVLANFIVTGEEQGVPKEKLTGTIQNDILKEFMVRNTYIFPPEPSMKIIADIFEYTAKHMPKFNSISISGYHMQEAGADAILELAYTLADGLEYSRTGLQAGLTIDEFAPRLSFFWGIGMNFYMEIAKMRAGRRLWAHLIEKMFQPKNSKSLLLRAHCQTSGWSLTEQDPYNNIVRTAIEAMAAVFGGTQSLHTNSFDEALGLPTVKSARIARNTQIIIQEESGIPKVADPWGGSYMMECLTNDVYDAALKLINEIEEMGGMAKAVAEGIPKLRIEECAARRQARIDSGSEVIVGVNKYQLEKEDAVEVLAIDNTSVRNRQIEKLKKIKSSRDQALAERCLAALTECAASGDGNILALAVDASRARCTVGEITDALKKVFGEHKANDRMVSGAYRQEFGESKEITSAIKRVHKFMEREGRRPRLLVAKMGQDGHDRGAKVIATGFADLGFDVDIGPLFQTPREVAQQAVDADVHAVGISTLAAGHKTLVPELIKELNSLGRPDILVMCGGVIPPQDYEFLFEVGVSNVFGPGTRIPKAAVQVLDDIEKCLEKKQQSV
Summary of the method: (§1)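 At 30 °C, reaction was started with thiokinase, MgCl₂, ADP and methylmalonyl-CoA. Final levels were cofactor 1 μM and (R)-methylmalonyl-CoA 2 mM. Enzyme was WT 0.01 μM, G717V 1 μM, other variants 0.1 μM. After 30 min, an aliquot went into 2.5 mM DTNB; CoA was taken from A412 (ε 14,150 M⁻¹ cm⁻¹).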

[2] = biological target: T2, MMUT (methylmalonyl-CoA mutase) (Homo sapiens, UniProt P22033); assay: Cobamide equilibrium binding by quenching of intrinsic protein fluorescence; details: for binding to MMUT (in words): micromolar cobamide concentrations
T2 sequence (P22033 33-750): T1 sequence (P22033 33-750)
Summary of the method: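 Fluorescence quenching used MMUT at 0.2 μM, from N-terminal His-tag (E. coli BL21(DE3)pLysS) and C-terminal His-tag preparations. Adenosylated cofactor was titrated at 0.19–2.5 μM or 0.23–2.5 μM, depending on cofactor class. Plate-reader excitation/emission was 282/340 nm. Kd came from a quadratic fit allowing for ligand depletion. Values were averaged over ≥5 technical replicates from ≥2 independent experiments.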

[3] = system: Human intrinsic factor (IF); details: cited from earlier work
[4] = biological target: T2, MMUT (methylmalonyl-CoA mutase); assay: Coupled thiokinase/DTNB spectrophotometric MMUT activity assay; type: biochemical; details: for MMUT activity with the cobamide (in words): coupled spectrophotometric assay; for KM, app relative to AdoCbl: higher than AdoCbl
Summary of the method: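 In the coupled kinetic assay, succinyl-CoA was converted by thiokinase to CoA, which was detected spectrophotometrically with DTNB. C-terminally His-tagged MMUT was at 10 nM. Enzymatically made (R)-methylmalonyl-CoA was fixed at 4 mM. Adenosylated cofactor was varied per cofactor, from 0.031 μM at lowest to 12 μM at highest. K_M,app and k_cat come from ≥5 replicates over ≥2 independent experiments and two biological samples.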

[5] = biological target: T2, MMUT (methylmalonyl-CoA mutase); assay: Binding kinetics by stopped-flow fluorescence spectroscopy; details: MMUT 0.2 μM, cobamide 4.8 – 16.2 μM (to 24.3 μM for Ado[Phe]Cba)
Summary of the method: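 Stopped-flow fluorimetry used C-terminally His-tagged MMUT at 0.2 μM final after mixing. Adenosylated cofactor was added at 4.8, 7.2, 10.8 and 16.2 μM (24.3 μM for one cofactor). Excitation was 282 nm, with emission through a 320 nm long-pass filter. Traces, minus the buffer-addition control, were fitted to first-order exponential decay to give k_obs. k_on was the slope of k_obs versus concentration, from four technical replicates.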

[6] = system: MMUT variants G648D, V633G, G717V, P86L, Y100C, Y231N; assay: Activity screen; type: biochemical, human; details: cobamide 1 μM, variants 0.1 μM (G717V 1 μM), 30 minutes
Summary of the method: as §1

## 3-deazaadeninylcobamide
[1]
  activity of WT MMUT with the cobamide (in words): No activity

## 6-azabenzimidazolylcobamide
[1]
  activity of WT MMUT with the cobamide (in words): No activity

## 6-methyladeninylcobamide
[1]
  activity of WT MMUT with the cobamide (in words): No activity

## C/C1=C2/[N-][C@H]([C@H](CC(N)=O)[C@@]2(C)CCC(=O)NC[C@@H](C)O)[C@]2(C)N=C(/C(C)=C3N=C(/C=C4N=C1[C@@H](CCC(N)=O)C\4(C)C)[C@@H](CCC(N)=O)[C@]\3(C)CC(N)=O)[C@@H](CCC(N)=O)[C@]2(C)CC(N)=O.[CH2-][C@H]1O[C@@H](n2cnc3c(N)ncnc32)[C@H](O)[C@@H]1O.[Co] [Ado-cobinamide]
[2]
  binding to MMUT (in words): lower affinity than AdoCbl

## C/C1=C2/[N-][C@H]([C@H](CC(N)=O)[C@@]2(C)CCC(=O)NC[C@@H](C)OP(=O)([O-])O[C@H]2[C@@H](O)[C@@H](n3cnc4nc(C)nc(N)c43)O[C@@H]2CO)[C@]2(C)N=C(/C(C)=C3N=C(/C=C4N=C1[C@@H](CCC(N)=O)C\4(C)C)[C@@H](CCC(N)=O)[C@]\3(C)CC(N)=O)[C@@H](CCC(N)=O)[C@]2(C)CC(N)=O.[CH2-][C@H]1O[C@@H](n2cnc3c(N)ncnc32)[C@H](O)[C@@H]1O.[Co+3] [Ado[2-MeAde]Cba, adenosyl-2-methyladeninylcobamide]
[3]
  IF binding relative to AdoCbl: six orders of magnitude more weakly

## C/C1=C2/[N-][C@H]([C@H](CC(N)=O)[C@@]2(C)CCC(=O)NC[C@@H](C)OP(=O)([O-])O[C@H]2[C@@H](O)[C@@H](n3cnc4cc(C)ccc43)O[C@@H]2CO)[C@]2(C)N=C(/C(C)=C3N=C(/C=C4N=C1[C@@H](CCC(N)=O)C\4(C)C)[C@@H](CCC(N)=O)[C@]\3(C)CC(N)=O)[C@@H](CCC(N)=O)[C@]2(C)CC(N)=O.[CH2-][C@H]1O[C@@H](n2cnc3c(N)ncnc32)[C@H](O)[C@@H]1O.[Co+3] [Ado[5-MeBza]Cba]
[4]
  MMUT activity with the cobamide (in words): active
[1]
  activity of WT MMUT with the cobamide (in words): active

## C/C1=C2/[N-][C@H]([C@H](CC(N)=O)[C@@]2(C)CCC(=O)NC[C@@H](C)OP(=O)([O-])O[C@H]2[C@@H](O)[C@@H](n3cnc4ccccc43)O[C@@H]2CO)[C@]2(C)N=C(/C(C)=C3N=C(/C=C4N=C1[C@@H](CCC(N)=O)C\4(C)C)[C@@H](CCC(N)=O)[C@]\3(C)CC(N)=O)[C@@H](CCC(N)=O)[C@]2(C)CC(N)=O.[CH2-][C@H]1O[C@@H](n2cnc3c(N)ncnc32)[C@H](O)[C@@H]1O.[Co+3] [Ado[Bza]Cba]
[2]
  difference in Kd relative to AdoCbl: ~ 25 fold
[4]
  MMUT activity with the cobamide (in words): active
  KM, app relative to AdoCbl: 10 fold
[1]
  activity of WT MMUT with the cobamide (in words): active

## C/C1=C2/[N-][C@H]([C@H](CC(N)=O)[C@@]2(C)CCC(=O)NC[C@@H](C)OP(=O)([O-])O[C@H]2[C@@H](O)[C@@H](Oc3ccc(C)cc3)O[C@@H]2CO)[C@]2(C)N=C(/C(C)=C3N=C(/C=C4N=C1[C@@H](CCC(N)=O)C\4(C)C)[C@@H](CCC(N)=O)[C@]\3(C)CC(N)=O)[C@@H](CCC(N)=O)[C@]2(C)CC(N)=O.[CH2-][C@H]1O[C@@H](n2cnc3c(N)ncnc32)[C@H](O)[C@@H]1O.[Co+3] [Ado[Cre]Cba]
[2]
  binding to MMUT (in words): bound too strongly to measure a Kd value; also recorded: higher affinity for Ado[Cre]Cba than AdoCbl
[5]
  kon relative to AdoCbl (in words): about six times higher
[4]
  KM, app (in words): in the range of the benzimidazolyl cobamides
  MMUT activity with the cobamide (in words): active
[1]
  activity of WT MMUT with the cobamide (in words): active
[6]
  activity of MMUT variants with the cobamide (in words): supported activity to a large extent in all of the variants

## C/C1=C2/[N-][C@H]([C@H](CC(N)=O)[C@@]2(C)CCC(=O)NC[C@@H](C)OP(=O)([O-])O[C@H]2[C@@H](O)[C@@H](Oc3ccccc3)O[C@@H]2CO)[C@]2(C)N=C(/C(C)=C3N=C(/C=C4N=C1[C@@H](CCC(N)=O)C\4(C)C)[C@@H](CCC(N)=O)[C@]\3(C)CC(N)=O)[C@@H](CCC(N)=O)[C@]2(C)CC(N)=O.[CH2-][C@H]1O[C@@H](n2cnc3c(N)ncnc32)[C@H](O)[C@@H]1O.[Co+3] [Ado[Phe]Cba, adenosylphenolylcobamide]
[4]
  MMUT activity with the cobamide (in words): active
  KM, app relative to AdoCbl: 100 fold
[1]
  activity of WT MMUT with the cobamide (in words): active

## C/C1=C2/[N-][C@H]([C@H](CC(N)=O)[C@@]2(C)CCC(=O)NC[C@@H](C)OP(=O)([O-])O[C@H]2[C@@H](O)[C@@H](n3cnc4cccc(C)c43)O[C@@H]2CO)[C@]2(C)N=C(/C(C)=C3N=C(/C=C4N=C1[C@@H](CCC(N)=O)C\4(C)C)[C@@H](CCC(N)=O)[C@]\3(C)CC(N)=O)[C@@H](CCC(N)=O)[C@]2(C)CC(N)=O.[CH2-][C@H]1O[C@@H](n2cnc3c(N)ncnc32)[C@H](O)[C@@H]1O.[Co+3] [J, 7-methylbenzimidazolylcobamide]
[1]
  activity of WT MMUT with the cobamide (in words): active
[6]
  activity of MMUT variants with the cobamide (in words): partially or entirely lost the ability to use

## C/C1=C2/[N-][C@H]([C@H](CC(N)=O)[C@@]2(C)CCC(=O)NC[C@@H](C)OP(=O)([O-])O[C@H]2[C@@H](O)[C@@H](n3cnc4cccc(N)c43)O[C@@H]2CO)[C@]2(C)N=C(/C(C)=C3N=C(/C=C4N=C1[C@@H](CCC(N)=O)C\4(C)C)[C@@H](CCC(N)=O)[C@]\3(C)CC(N)=O)[C@@H](CCC(N)=O)[C@]2(C)CC(N)=O.[CH2-][C@H]1O[C@@H](n2cnc3c(N)ncnc32)[C@H](O)[C@@H]1O.[Co+3] [K, 7-aminobenzimidazolylcobamide]
[1]
  activity of WT MMUT with the cobamide (in words): active
[6]
  activity of MMUT variants with the cobamide (in words): partially or entirely lost the ability to use

## C/C1=C2/[N-][C@H]([C@H](CC(N)=O)[C@@]2(C)CCC(=O)NC[C@@H](C)O)[C@]2(C)N=C(/C(C)=C3N=C(/C=C4N=C1[C@@H](CCC(N)=O)C\4(C)C)[C@@H](CCC(N)=O)[C@]\3(C)CC(N)=O)[C@@H](CCC(N)=O)[C@]2(C)CC(N)=O.[Co+3] [cobinamide]
[3]
  IF affinity (in words): low affinity

## adenosyl-5-fluorobenzimidazolylcobamide [compound P]
[1]
  activity of WT MMUT with the cobamide (in words): active
[6]
  activity of MMUT variants with the cobamide (in words): some variants also had appreciable activity

## adenosyladeninylcobamide [Ado[Ade]Cba]
[3]
  IF binding relative to AdoCbl: six orders of magnitude more weakly

## cyano-5-hydroxybenzimidazolylcobamide [CN[5-OHBza]Cba]
[3]
  IF affinity, lower than affinity for CNCbl: no more than 2 fold

## cyano-para-cresolylcobamide [CN[Cre]Cba]
[3]
  IF affinity (in words): low affinity

## cyanobenzimidazolylcobamide [CN[Bza]Cba]
[3]
  IF affinity, lower than affinity for CNCbl: no more than 2 fold

## purinylcobamide
[1]
  activity of WT MMUT with the cobamide (in words): No activity
